Measurements: ChEMBL document CHEMBL1275486, “Kinetic characterization of VIM-7, a divergent member of the VIM metallo-beta-lactamase family” (Antimicrob Agents Chemother, 2008)

How the values were obtained:
Conditions in all cases: 07-406
[1] = test system: CC(=O)OCC1=C(C(=O)O)N2C(=O)[C@@H](NC(=O)Cc3cccs3)[C@H]2SC1; assay: (§1) Activity of Pseudomonas aeruginosa beta-lactamase VIM-7 by spectrophotometry
Summary of the method: (§2)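 Recombinant enzyme was expressed in E. coli BL21(DE3) from pET-26b and purified from the periplasm to >99%, with concentration taken from A280. Hydrolysis was followed spectrophotometrically at 25°C in 50 mM sodium cacodylate pH 7.0 with 100 μM ZnCl2 and 0.1 mg/ml BSA. Km and kcat came from initial velocity versus substrate concentration. Some Km values were taken as competitive Ki against nitrocefin reporter.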

[2] = test system: CC(C)(O/N=C(\C(=O)N[C@@H]1C(=O)N2C(C(=O)[O-])=C(C[n+]3ccccc3)CS[C@H]12)c1csc(N)n1)C(=O)O; assay: as §1; summary of the method: as §2
[3] = test system: CC1(C)S[C@@H]2[C@H](NC(=O)C(C(=O)O)c3ccccc3)C(=O)N2[C@H]1C(=O)O; assay: as §1; summary of the method: as §2
[4] = test system: CC1(C)S[C@@H]2[C@H](NC(=O)Cc3ccccc3)C(=O)N2[C@H]1C(=O)O; assay: as §1; summary of the method: as §2
[5] = test system: CC1(C)S[C@@H]2[C@H](NC(=O)[C@H](N)c3ccccc3)C(=O)N2[C@H]1C(=O)O; assay: as §1; summary of the method: as §2
[6] = test system: CC1(C)S[C@@H]2[C@H](NC(=O)[C@H](NC(=O)N3CCNC3=O)c3ccccc3)C(=O)N2[C@H]1C(=O)O; assay: as §1; summary of the method: as §2
[7] = test system: CC1(C)[C@H](C(=O)O)N2C(=O)C[C@H]2S1(=O)=O; assay: as §1; summary of the method: as §2
[8] = test system: CCN1CCN(C(=O)N[C@@H](C(=O)N[C@@H]2C(=O)N3[C@@H]2SC(C)(C)[C@@H]3C(=O)O)c2ccccc2)C(=O)C1=O; assay: as §1; summary of the method: as §2
[9] = test system: CO/N=C(\C(=O)N[C@@H]1C(=O)N2C(C(=O)O)=C(COC(C)=O)CS[C@H]12)c1csc(N)n1; assay: as §1; summary of the method: as §2
[10] = test system: CO/N=C(\C(=O)N[C@@H]1C(=O)N2C(C(=O)O)=C(COC(N)=O)CS[C@H]12)c1ccco1; assay: as §1; summary of the method: as §2
[11] = test system: CO/N=C(\C(=O)N[C@@H]1C(=O)N2C(C(=O)[O-])=C(C[N+]3(C)CCCC3)CS[C@H]12)c1csc(N)n1; assay: as §1; summary of the method: as §2
[12] = test system: CO[C@@]1(NC(=O)C(C(=O)O)c2ccc(O)cc2)C(=O)N2C(C(=O)O)=C(CSc3nnnn3C)CO[C@@H]21; assay: as §1; summary of the method: as §2
[13] = test system: CO[C@@]1(NC(=O)Cc2cccs2)C(=O)N2C(C(=O)O)=C(COC(N)=O)CS[C@@H]21; assay: as §1; summary of the method: as §2
[14] = test system: C[C@@H](O)[C@H]1C(=O)N2C(C(=O)O)=C(SCCNC=N)C[C@H]12; assay: as §1; summary of the method: as §2
[15] = test system: C[C@@H](O)[C@H]1C(=O)N2C(C(=O)O)=C(S[C@@H]3CN[C@H](C(=O)N(C)C)C3)[C@H](C)[C@H]12; assay: as §1; summary of the method: as §2
[16] = test system: C[C@@H](O)[C@H]1C(=O)N2C(C(=O)O)=C(S[C@@H]3CN[C@H](C(=O)Nc4cccc(C(=O)O)c4)C3)[C@H](C)[C@H]12; assay: as §1; summary of the method: as §2
[17] = test system: C[C@H]1[C@H](NC(=O)/C(=N\OC(C)(C)C(=O)O)c2csc(N)n2)C(=O)N1S(=O)(=O)O; assay: as §1; summary of the method: as §2
[18] = test system: C[C@]1(Cn2ccnn2)[C@H](C(=O)O)N2C(=O)C[C@H]2S1(=O)=O; assay: as §1; summary of the method: as §2
[19] = test system: Cc1onc(-c2ccccc2Cl)c1C(=O)N[C@@H]1C(=O)N2[C@@H]1SC(C)(C)[C@@H]2C(=O)O; assay: as §1; summary of the method: as §2
[20] = test system: O=C(Cc1cccs1)N[C@@H]1C(=O)N2C(C(=O)O)=C(/C=C/c3ccc([N+](=O)[O-])cc3[N+](=O)[O-])CS[C@H]12; assay: as §1; summary of the method: as §2
[21] = test system: O=C(Cc1cccs1)N[C@@H]1C(=O)N2C(C(=O)[O-])=C(C[n+]3ccccc3)CS[C@H]12; assay: as §1; summary of the method: as §2
[22] = test system: O=C(O)[C@H]1/C(=C/CO)O[C@@H]2CC(=O)N21; assay: as §1; summary of the method: as §2
[23] = test system: CC(=O)OCC1=C(C(=O)O)N2C(=O)[C@@H](NC(=O)Cc3cccs3)[C@H]2SC1; assay: (§3) Ratio of Kcat to Km for Pseudomonas aeruginosa beta-lactamase VIM-7 by spectrophotometry; summary of the method: as §2
[24] = test system: CC(C)(O/N=C(\C(=O)N[C@@H]1C(=O)N2C(C(=O)[O-])=C(C[n+]3ccccc3)CS[C@H]12)c1csc(N)n1)C(=O)O; assay: as §3; summary of the method: as §2
[25] = test system: CC1(C)S[C@@H]2[C@H](NC(=O)C(C(=O)O)c3ccccc3)C(=O)N2[C@H]1C(=O)O; assay: as §3; summary of the method: as §2
[26] = test system: CC1(C)S[C@@H]2[C@H](NC(=O)Cc3ccccc3)C(=O)N2[C@H]1C(=O)O; assay: as §3; summary of the method: as §2
[27] = test system: CC1(C)S[C@@H]2[C@H](NC(=O)[C@H](N)c3ccccc3)C(=O)N2[C@H]1C(=O)O; assay: as §3; summary of the method: as §2
[28] = test system: CC1(C)S[C@@H]2[C@H](NC(=O)[C@H](NC(=O)N3CCNC3=O)c3ccccc3)C(=O)N2[C@H]1C(=O)O; assay: as §3; summary of the method: as §2
[29] = test system: CC1(C)[C@H](C(=O)O)N2C(=O)C[C@H]2S1(=O)=O; assay: as §3; summary of the method: as §2
[30] = test system: CCN1CCN(C(=O)N[C@@H](C(=O)N[C@@H]2C(=O)N3[C@@H]2SC(C)(C)[C@@H]3C(=O)O)c2ccccc2)C(=O)C1=O; assay: as §3; summary of the method: as §2
[31] = test system: CO/N=C(\C(=O)N[C@@H]1C(=O)N2C(C(=O)O)=C(COC(C)=O)CS[C@H]12)c1csc(N)n1; assay: as §3; summary of the method: as §2
[32] = test system: CO/N=C(\C(=O)N[C@@H]1C(=O)N2C(C(=O)O)=C(COC(N)=O)CS[C@H]12)c1ccco1; assay: as §3; summary of the method: as §2
[33] = test system: CO/N=C(\C(=O)N[C@@H]1C(=O)N2C(C(=O)[O-])=C(C[N+]3(C)CCCC3)CS[C@H]12)c1csc(N)n1; assay: as §3; summary of the method: as §2
[34] = test system: CO[C@@]1(NC(=O)C(C(=O)O)c2ccc(O)cc2)C(=O)N2C(C(=O)O)=C(CSc3nnnn3C)CO[C@@H]21; assay: as §3; summary of the method: as §2
[35] = test system: CO[C@@]1(NC(=O)Cc2cccs2)C(=O)N2C(C(=O)O)=C(COC(N)=O)CS[C@@H]21; assay: as §3; summary of the method: as §2
[36] = test system: C[C@@H](O)[C@H]1C(=O)N2C(C(=O)O)=C(SCCNC=N)C[C@H]12; assay: as §3; summary of the method: as §2
[37] = test system: C[C@@H](O)[C@H]1C(=O)N2C(C(=O)O)=C(S[C@@H]3CN[C@H](C(=O)N(C)C)C3)[C@H](C)[C@H]12; assay: as §3; summary of the method: as §2
[38] = test system: C[C@@H](O)[C@H]1C(=O)N2C(C(=O)O)=C(S[C@@H]3CN[C@H](C(=O)Nc4cccc(C(=O)O)c4)C3)[C@H](C)[C@H]12; assay: as §3; summary of the method: as §2
[39] = test system: C[C@]1(Cn2ccnn2)[C@H](C(=O)O)N2C(=O)C[C@H]2S1(=O)=O; assay: as §3; summary of the method: as §2
[40] = test system: Cc1onc(-c2ccccc2Cl)c1C(=O)N[C@@H]1C(=O)N2[C@@H]1SC(C)(C)[C@@H]2C(=O)O; assay: as §3; summary of the method: as §2
[41] = test system: O=C(Cc1cccs1)N[C@@H]1C(=O)N2C(C(=O)O)=C(/C=C/c3ccc([N+](=O)[O-])cc3[N+](=O)[O-])CS[C@H]12; assay: as §3; summary of the method: as §2
[42] = test system: O=C(Cc1cccs1)N[C@@H]1C(=O)N2C(C(=O)[O-])=C(C[n+]3ccccc3)CS[C@H]12; assay: as §3; summary of the method: as §2
[43] = test system: O=C(O)[C@H]1/C(=C/CO)O[C@@H]2CC(=O)N21; assay: as §3; summary of the method: as §2

Chain of Metallo-b-lactamase (Pseudomonas aeruginosa), Q840P9 (Q840P9 whole entry): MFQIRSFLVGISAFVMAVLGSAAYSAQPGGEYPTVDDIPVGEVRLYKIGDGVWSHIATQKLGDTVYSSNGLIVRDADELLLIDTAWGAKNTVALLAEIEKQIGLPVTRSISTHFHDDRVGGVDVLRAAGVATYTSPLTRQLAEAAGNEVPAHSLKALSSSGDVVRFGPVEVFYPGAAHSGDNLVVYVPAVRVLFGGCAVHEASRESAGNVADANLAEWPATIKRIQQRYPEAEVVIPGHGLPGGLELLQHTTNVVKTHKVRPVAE

With “Metallo-b-lactamase (Pseudomonas aeruginosa), Q840P9” the Km [1] was 45 µM, the kcat [1] was 180 s⁻¹ and the Km [2] was 120 µM. It also gave a kcat [2] of 1.4 s⁻¹, a Km [3] of 84 µM and a kcat [3] of 1200 s⁻¹. The Km [4] was 17 µM, the kcat [4] was 430 s⁻¹ and the Km [5] was 15 µM. It also gave a kcat [5] of 190 s⁻¹, a Km [6] of 66 µM and a kcat [6] of 78 s⁻¹. It also gave a Km [7] of 740 µM, a kcat [7] of 110 s⁻¹ and a Km [8] of 26 µM. For the same substance, the kcat [8] was 140 s⁻¹, the Km [9] was 22 µM and the kcat [9] was 56 s⁻¹. For the same substance, the Km [10] was 29 µM, the kcat [10] was 16 s⁻¹ and the Km [11] was 580 µM. The kcat [11] was 5.3 s⁻¹, the Km [12] was 75 µM and the kcat [12] was 230 s⁻¹. For the same substance, the Km [13] was 68 µM, the kcat [13] was 10 s⁻¹ and the Km [14] was 27 µM. It also gave a kcat [14] of 100 s⁻¹, a Km [15] of 38 µM and a kcat [15] of 42 s⁻¹. It also gave a Km [16] of 28 µM, a kcat [16] of 8 s⁻¹ and a Km [17] of 2700 µM. The Km [18] was 3.5 mM, the kcat [18] was 68 s⁻¹ and the Km [19] was 860 µM. For the same substance, the kcat [19] was 2500 s⁻¹, the Km [20] was 58 µM and the kcat [20] was 1500 s⁻¹. The Km [21] was 250 µM, the kcat [21] was 180 s⁻¹ and the Km [22] was 940 µM. The kcat [22] was 2.3 s⁻¹, the kcat/Km [23] was 4 µM⁻¹ s⁻¹ and the kcat/Km [24] was 0.012 µM⁻¹ s⁻¹. It also gave a kcat/Km [25] of 14 µM⁻¹ s⁻¹, a kcat/Km [26] of 25 µM⁻¹ s⁻¹ and a kcat/Km [27] of 13 µM⁻¹ s⁻¹. The kcat/Km [28] was 1.2 µM⁻¹ s⁻¹, the kcat/Km [29] was 0.15 µM⁻¹ s⁻¹ and the kcat/Km [30] was 5.4 µM⁻¹ s⁻¹. The kcat/Km [31] was 2.6 µM⁻¹ s⁻¹, the kcat/Km [32] was 0.55 µM⁻¹ s⁻¹ and the kcat/Km [33] was 0.0091 µM⁻¹ s⁻¹. It also gave a kcat/Km [34] of 3.1 µM⁻¹ s⁻¹, a kcat/Km [35] of 0.15 µM⁻¹ s⁻¹ and a kcat/Km [36] of 3.7 µM⁻¹ s⁻¹. For the same substance, the kcat/Km [37] was 1.1 µM⁻¹ s⁻¹, the kcat/Km [38] was 0.29 µM⁻¹ s⁻¹ and the kcat/Km [39] was 0.019 µM⁻¹ s⁻¹. The kcat/Km [40] was 2.9 µM⁻¹ s⁻¹, the kcat/Km [41] was 26 µM⁻¹ s⁻¹ and the kcat/Km [42] was 0.72 µM⁻¹ s⁻¹. For the same substance, the kcat/Km [43] was 0.0025 µM⁻¹ s⁻¹.
